Experimental data as given in ChEMBL document CHEMBL1240410, “Cytotoxicity against cholangiocarcinoma cell lines of zerumbone derivatives” (Eur J Med Chem, 2010).
Active and inactive are the calls of the source. The calls are words filed in the database; no cut-off is given here.

What was measured:
Format in all cases: functional, cell-based
[1] = Cytotoxicity against human KKU-M139 cells
Summary of the method: (§1)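 SRB assay: cells seeded at 0.5–1.0 × 10^5 cells/mL and held 24 h at 37 °C. Compounds added in triplicate at final 0.025, 0.16, 0.8, 4 and 20 µg/well, with 0.1% DMSO as solvent control. Exposure was 72 h at 37 °C, plus a 1 h starting-cell plate. Cells fixed with TCA, stained with SRB, OD read at 510 nm. IC50 taken as 50% reduction of control protein increase.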

[2] = Cytotoxicity against human KKU100 cells; summary of the method: as §1
[3] = Cytotoxicity against human KKU-M214 cells; summary of the method: as §1
[4] = Cytotoxicity against human KKU-M213 cells; summary of the method: as §1
[5] = Cytotoxicity against human KKU-M156 cells; summary of the method: as §1
KKU-M214 = test: Cytotoxicity against human KKU-M214 cells at 75 uM
KKU100 = test: Cytotoxicity against human KKU100 cells at 75 uM
KKU-M139 = test: Cytotoxicity against human KKU-M139 cells at 75 uM
KKU-M213 = test: Cytotoxicity against human KKU-M213 cells at 75 uM
KKU-M156 = test: Cytotoxicity against human KKU-M156 cells at 75 uM

SMILES	IC50 [1] [µM]	IC50 [2] [µM]	IC50 [3] [µM]	IC50 [4] [µM]	IC50 [5] [µM]	Activity (KKU-M214)	Activity (KKU100)	Activity (KKU-M139)	Activity (KKU-M213)	Activity (KKU-M156)
C/C1=C\CC(C)(C)C(C#N)CC(=O)/C(C)=C/CC1 (stereo not given)	55.9	25.7	54.5	45.1	37.3					
C/C1=C\CC(C)(C)/C=C/C(=O)/C(C)=C/CC1						inactive	inactive	inactive	inactive	inactive
C/C1=C\CC(C)(C)/C=C/C(=O)[C@H](C)[C@H](N(C)C)CC1						inactive	inactive	inactive	inactive	inactive
C/C1=C\CC(C)(C)C(C#N)CC(=O)[C@H](C)[C@H](N(C)C)CC1 (stereo not given in full)						inactive	inactive	inactive	inactive	inactive
CCCCN(C(C)=O)[C@@H]1CC/C(C)=C/CC(C)(C)/C=C/C(=O)[C@@H]1C						inactive	inactive	inactive	inactive	inactive
C/C1=C\CC(C)(C)/C=C/C(=O)[C@H](C)[C@H](N)CC1 (racemic)	63.3	16.4	59.6	51.9	69					
C/C1=C\CC[C@@]2(C)O[C@H]2CC(C)(C)/C=C/C1=O (racemic)			52.6				inactive	inactive	inactive	inactive
C[C@H]1C(=O)/C=C/C(C)(C)C[C@@H]2O[C@]2(C)CC[C@H]1N (racemic)			18.3				inactive	inactive	inactive	inactive
C/C1=C\CC(C)(C)[C@H](C#N)CC(=O)[C@H](C)[C@H](C#N)CC1 (racemic)			66.5				inactive	inactive	inactive	inactive
CCCCN[C@@H]1CC/C(C)=C/CC(C)(C)/C=C/C(=O)[C@@H]1C (racemic)			41.6	36.6			inactive	inactive		inactive
CCCCN[C@@H]1CC/C(C)=C/CC(C)(C)/C=C/[C@H](O)[C@@H]1C (racemic)	19.6	35.3	16.1	27.2	26.3					
CCCCN[C@@H]1CC[C@@]2(C)O[C@H]2CC(C)(C)/C=C/C(=O)[C@@H]1C (racemic)		16.5	51	37.6	48.2			inactive		
C/C1=C\CC(C)(C)/C=C/C(=O)[C@H](C)[C@H](NCc2ccccc2)CC1 (racemic)						inactive	inactive	inactive	inactive	inactive
C/C1=C\CC(C)(C)/C=C/C(O)/C(C)=C/CC1 (racemic)						inactive	inactive	inactive	inactive	inactive
C/C1=C\CC(C)(C)/C=C/[C@H](O)[C@@]2(C)O[C@H]2CC1 (racemic)						inactive	inactive	inactive	inactive	inactive
CC(=O)N[C@@H]1CC/C(C)=C/CC(C)(C)/C=C/C(=O)[C@@H]1C (racemic)						inactive	inactive	inactive	inactive	inactive
CC(=O)N[C@@H]1CC/C(C)=C/CC(C)(C)/C=C/[C@H](O)[C@@H]1C (racemic)						inactive	inactive	inactive	inactive	inactive
CC(=O)N[C@@H]1CC[C@@]2(C)O[C@H]2CC(C)(C)/C=C/C(=O)[C@@H]1C (racemic)						inactive	inactive	inactive	inactive	inactive
CC(=O)OC1/C=C/C(C)(C)C/C=C(\C)CC/C=C/1C (racemic)						inactive	inactive	inactive	inactive	inactive
C[C@H]1C(=O)/C=C/C(C)(C)C[C@@H]2O[C@]2(C)CC[C@H]1NCc1ccccc1 (racemic)						inactive	inactive	inactive	inactive	inactive
Cc1c2ccncc2c(C)c2c1[nH]c1ccccc12 [ELLIPTECINE]	4.5	25.2	1.01	1.62	9.34					
